Test results as given in ChEMBL document CHEMBL2331494, “First synthesis and biological evaluation of indeno[2,1-e]pyrazolo[3,4-b]pyrazin-5-one and related derivatives” (2013).
In brackets after ≈: the same amount, converted by molar mass.

How the values were obtained:
Assay type in all cases: functional
Geotrichum candidum = assay: Antifungal activity against Geotrichum candidum AUMC 226 assessed as diameter of growth inhibition zone at 20 mg/ml at 28 degC after 7 days; details: AUMC 226, 168 h, read-out: DIZ
Outline: (§1)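 Inocula: each fungus grown 7 days in Sabouraud's dextrose broth (30 ml per flask). Plates were 10 cm Petri dishes with 1 ml microbial suspension and 15 ml Sabouraud's dextrose agar each. Compound solutions were applied and the diameter of the growth inhibition zone was recorded.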

Micrococcus luteus = assay: Antibacterial activity against Micrococcus luteus AUMC B-112 assessed as diameter of growth inhibition zone at 20 mg/ml at 28 degC after 48 hrs; details: AUMC B-112, 48 h, read-out: DIZ
Outline: (§2)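 Inocula: each bacterial strain grown 48 h in nutrient broth (30 ml per flask). For the assay, 1 ml microbial suspension and 15 ml nutrient agar were poured into each 10 cm Petri plate, compound solutions were applied, and the diameter of the inhibition zone was read.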

Fusarium oxysporum = assay: Antifungal activity against Fusarium oxysporum AUMC 5119 assessed as diameter of growth inhibition zone at 20 mg/ml at 28 degC after 7 days; details: AUMC 5119, 168 h, read-out: DIZ; outline: as §1
Bacillus cereus = assay: Antibacterial activity against Bacillus cereus AUMC B-52 assessed as diameter of growth inhibition zone at 20 mg/ml at 28 degC after 48 hrs; details: AUMC B-52, 48 h, read-out: DIZ; outline: as §2
Serratia marcescens = assay: Antibacterial activity against Serratia marcescens AUMC B-55 assessed as diameter of growth inhibition zone at 20 mg/ml at 28 degC after 48 hrs; details: AUMC B-55, 48 h, read-out: DIZ; outline: as §2
Aspergillus flavus [1] = assay: Antifungal activity against Aspergillus flavus AUMC 1276 assessed as diameter of growth inhibition zone at 20 mg/ml at 28 degC after 7 days; details: AUMC 1276, 168 h, read-out: DIZ; outline: as §1
Trichophyton rubrum [2] = assay: Antifungal activity against Trichophyton rubrum AUMC 1804 assessed as diameter of growth inhibition zone at 20 mg/ml at 28 degC after 7 days; details: AUMC 1804, 168 h, read-out: DIZ; outline: as §1
Candida albicans = assay: Antifungal activity against Candida albicans AUMC 418 assessed as diameter of growth inhibition zone at 20 mg/ml at 28 degC after 7 days; details: AUMC 418, 168 h, read-out: DIZ; outline: as §1
Staphylococcus aureus = assay: Antibacterial activity against Staphylococcus aureus AUMC B-54 assessed as diameter of growth inhibition zone at 20 mg/ml at 28 degC after 48 hrs; details: AUMC B-54, 48 h, read-out: DIZ; outline: as §2
Pseudomonas aeruginosa = assay: Antibacterial activity against Pseudomonas aeruginosa AUMC B-73 g assessed as diameter of growth inhibition zone at 20 mg/ml at 28 degC after 48 hrs; details: read-out: DIZ; outline: as §2
[3] = tested on: Scopulariopsis brevicaulis; assay: Antifungal activity against Scopulariopsis brevicaulis AUMC 729 assessed as diameter of growth inhibition zone at 20 mg/ml at 28 degC after 7 days; details: AUMC 729, 168 h, read-out: DIZ; outline: as §1
Escherichia coli = assay: Antibacterial activity against Escherichia coli AUMC B-53 assessed as diameter of growth inhibition zone at 20 mg/ml at 28 degC after 48 hrs; details: AUMC B-53, 48 h, read-out: DIZ; outline: as §2
Aspergillus flavus [4] = assay: Antifungal activity against Aspergillus flavus AUMC 3214 assessed as growth inhibition at 28 degC after 7 days; details: for MIC: Aspergillus flavus, AUMC 3214, 168 h
Trichophyton rubrum [5] = assay: Antifungal activity against Trichophyton rubrum AUMC 1804 assessed as growth inhibition at 28 degC after 7 days; details: for MIC: Trichophyton rubrum, AUMC 1804, 168 h

SMILES | zone of inhibition at 20000 µg/mL (Geotrichum candidum) | zone of inhibition at 20000 µg/mL (Micrococcus luteus) | zone of inhibition at 20000 µg/mL (Fusarium oxysporum) | zone of inhibition at 20000 µg/mL (Bacillus cereus) | zone of inhibition at 20000 µg/mL (Serratia marcescens) | zone of inhibition at 20000 µg/mL (Aspergillus flavus [1]) | zone of inhibition at 20000 µg/mL (Trichophyton rubrum [2]) | zone of inhibition at 20000 µg/mL (Candida albicans) | zone of inhibition at 20000 µg/mL (Staphylococcus aureus) | zone of inhibition at 20000 µg/mL (Pseudomonas aeruginosa) | zone of inhibition at 20000 µg/mL [3] | zone of inhibition at 20000 µg/mL (Escherichia coli) | diameter of the inhibition zone (DIZ) (Aspergillus flavus [4]) | MIC (Aspergillus flavus [4]) | diameter of the inhibition zone (DIZ) (Trichophyton rubrum [5]) | MIC (Trichophyton rubrum [5])
Cc1nn(-c2ccccc2)c2nc3c(nc12)/C(=N\O)c1ccccc1-3 | 0 mm | 0 mm | 0 mm | 0 mm | 0 mm | 0 mm | 0 mm | 0 mm | 8 mm | 8 mm | 0 mm | 0 mm |  |  |  | 
Cc1nn(-c2ccccc2)c2nc3c(nc12)/C(=C/c1ccccc1Cl)c1ccccc1-3 | 0 mm | 0 mm | 0 mm | 0 mm | 0 mm | 9 mm | 26 mm | 0 mm | 10 mm | 8 mm | 0 mm | 8 mm | 9 mm | 20 mg/mL (≈ 47.5 mM) | 10 mm | 600 µg/mL (≈ 1.43 mM)
CCOC(=O)/C(C#N)=C1\c2ccccc2-c2nc3c(nc21)c(C)nn3-c1ccccc1 | 0 mm | 0 mm | 0 mm | 0 mm | 0 mm | 0 mm | 0 mm | 10 mm | 8 mm | 8 mm | 0 mm | 8 mm |  |  |  | 
Cc1nn(-c2ccccc2)c2nc3c(nc12)Cc1ccccc1-3 | 0 mm | 0 mm | 0 mm | 0 mm | 0 mm | 0 mm | 0 mm | 0 mm | 8 mm | 0 mm | 0 mm | 0 mm |  |  |  | 
Cc1nn(-c2ccccc2)c2nc3c(nc12)/C(=N/N=C1/NC(=O)CS1)c1ccccc1-3 | 10 mm | 0 mm | 0 mm | 0 mm | 0 mm | 12 mm | 26 mm | 0 mm | 10 mm | 8 mm | 0 mm | 8 mm | 10 mm | 5 mg/mL (≈ 11.8 mM) | 12 mm | 600 µg/mL (≈ 1.41 mM)
O=C(N[C@H](CO)[C@H](O)c1ccc([N+](=O)[O-])cc1)C(Cl)Cl [CHLORAMPHENICOL] |  | 20 mm |  | 22 mm | 20 mm |  |  |  | 18 mm | 18 mm |  | 18 mm |  |  |  | 
